Measurements from ChEMBL document CHEMBL1123648, “Synthesis, chemical reactivity, and antileukemic activity of 5-substituted 6,7-bis(hydroxymethyl)pyrrolo[1,2-c]thiazole biscarbamates and the corresponding sulfoxides and sulfones” (1987).

Legend:
[1] = Toxicity day survivors expressed as number of animals that survived to day five/ number of test animals under control group B at a dose of 100 mg/kg; 6 survived out of 6; type: functional, Mus musculus
[2] = Antileukemic activity against Murine P388 lymphocytic leukemia, body weight difference of the test animals compared to control group A animals at a dose of 25 mg/kg; type: functional, Mus musculus; design: unit not given here
Procedure, shortened: (§1)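 CD2F1 mice implanted intraperitoneally with ascitic fluid carrying ca. 1×10^6 P388 cells, under the NCI protocol. Dosing was intraperitoneal, starting 24 h after inoculation, then every 24 h for five doses in total. The body weight difference of treated mice is taken against untreated controls. Toxicity day survivors are the mice alive at day five out of those tested.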

P388 [3] = assay: Log cell population relative to cell population at the beginning of treatment compared to control group C at a dose of 6.25 mg/kg; type: functional, Mus musculus
[4] = Percent increase in life span of test animals compared to untreated tumor-bearing control group C animals at a dose of 50 mg/kg; type: functional; conditions: Mus musculus
P388 [5] = assay: Log cell population relative to cell population at the beginning of treatment compared to control group B at a dose of 12.5 mg/kg; type: functional, Mus musculus
[6] = Antileukemic activity against Murine P388 lymphocytic leukemia and toxicity day survivors expressed as number of animals that survived to day five/ number of test animals under control group B at a dose of 25 mg/kg; 6 survived out of 6; type: functional, Mus musculus
[7] = Percent increase in life span of test animals compared to untreated tumor-bearing control group B animals at a dose of 25 mg/kg; type: functional; conditions: Mus musculus
P388 [8] = assay: Log cell population relative to cell population at the beginning of treatment compared to control group B at a dose of 6.25 mg/kg; type: functional, Mus musculus
P388 [9] = assay: Log cell population relative to cell population at the beginning of treatment compared to control group C at a dose of 12.5 mg/kg; type: functional, Mus musculus
[10] = Antileukemic activity against Murine P388 lymphocytic leukemia, body weight difference of the test animals compared to control group B animals at a dose of 25 mg/kg; type: functional, Mus musculus; design: unit not given here; procedure, shortened: as §1
[11] = Antileukemic activity against Murine P388 lymphocytic leukemia, body weight difference of the test animals compared to control group C animals at a dose of 50 mg/kg; type: functional, Mus musculus; design: unit not given here; procedure, shortened: as §1
[12] = Antileukemic activity against Murine P388 lymphocytic leukemia, body weight difference of the test animals compared to control group C animals at a dose of 25 mg/kg; type: functional, Mus musculus; procedure, shortened: as §1
P388 [13] = assay: Log cell population relative to cell population at the beginning of treatment compared to control group B at a dose of 50 mg/kg; type: functional, Mus musculus
[14] = Toxicity day survivors expressed as number of animals that survived to day five/ number of test animals under control group A at a dose of 100 mg/kg; 6 survived out of 6; type: functional, Mus musculus
[15] = Antileukemic activity against Murine P388 lymphocytic leukemia, body weight difference of the test animals compared to control group A animals at a dose of 12.5 mg/kg; type: functional, Mus musculus; procedure, shortened: as §1
[16] = Antileukemic activity against Murine P388 lymphocytic leukemia and toxicity day survivors expressed as number of animals that survived to day five/ number of test animals under control group C at a dose of 50 mg/kg; 6 survived out of 6; type: functional, Mus musculus
[17] = Toxicity day survivors expressed as number of animals that survived to day five/ number of test animals under control group A at a dose of 50 mg/kg; 6 survived out of 6; type: functional, Mus musculus
[18] = Percent increase in life span of test animals compared to untreated tumor-bearing control group B animals at a dose of 12.5 mg/kg; type: functional; conditions: Mus musculus
[19] = Percent increase in life span of test animals compared to untreated tumor-bearing control group A animals at a dose of 25 mg/kg; type: functional; conditions: Mus musculus
P388 [20] = assay: Log cell population relative to cell population at the beginning of treatment compared to control group A at a dose of 12.5 mg/kg; type: functional, Mus musculus
[21] = Toxicity day survivors expressed as number of animals that survived to day five/ number of test animals under control group B at a dose of 50 mg/kg; 6 survived out of 6; type: functional, Mus musculus
[22] = Percent increase in life span of test animals compared to untreated tumor-bearing control group C animals at a dose of 6.25 mg/kg; type: functional; conditions: Mus musculus
[23] = Log cell population relative to cell population at the beginning of treatment compared to control group A at a dose of 100 mg/kg; type: functional, Mus musculus
P388 [24] = assay: Log cell population relative to cell population at the beginning of treatment compared to control group A at a dose of 50 mg/kg; type: functional, Mus musculus
[25] = Percent increase in life span of test animals compared to untreated tumor-bearing control group B animals at a dose of 6.25 mg/kg; type: functional; conditions: Mus musculus
[26] = Toxicity day survivors expressed as number of animals that survived to day five/ number of test animals under control group C at a dose of 100 mg/kg; 6 survived out of 6; type: functional, Mus musculus
[27] = Percent increase in life span of test animals compared to untreated tumor-bearing control group C animals at a dose of 25 mg/kg; type: functional; conditions: Mus musculus
[28] = Antileukemic activity against Murine P388 lymphocytic leukemia, body weight difference of the test animals compared to control group A animals at a dose of 6.25 mg/kg; type: functional, Mus musculus; procedure, shortened: as §1
P388 [29] = assay: Log cell population relative to cell population at the beginning of treatment compared to control group C at a dose of 25 mg/kg; type: functional, Mus musculus
[30] = Toxicity day survivors expressed as number of animals that survived to day five/ number of test animals under control group B at a dose of 12.5 mg/kg; 6 survived out of 6; type: functional, Mus musculus
P388 [31] = assay: Log cell population relative to cell population at the beginning of treatment compared to control group A at a dose of 25 mg/kg; type: functional, Mus musculus
[32] = Percent increase in life span of test animals compared to untreated tumor-bearing control group A animals at a dose of 100 mg/kg; type: functional; conditions: Mus musculus
[33] = Percent increase in life span of test animals compared to untreated tumor-bearing control group A animals at a dose of 6.25 mg/kg; type: functional; conditions: Mus musculus
[34] = Toxicity day survivors expressed as number of animals that survived to day five/ number of test animals under control group C at a dose of 6.25 mg/kg; 6 survived out of 6; type: functional, Mus musculus
[35] = Percent increase in life span of test animals compared to untreated tumor-bearing control group A animals at a dose of 50 mg/kg; type: functional; conditions: Mus musculus
[36] = Percent increase in life span of test animals compared to untreated tumor-bearing control group B animals at a dose of 100 mg/kg; type: functional; conditions: Mus musculus
[37] = Antileukemic activity against Murine P388 lymphocytic leukemia, body weight difference of the test animals compared to control group B animals at a dose of 50 mg/kg; type: functional, Mus musculus; design: unit not given here; procedure, shortened: as §1
[38] = Toxicity day survivors expressed as number of animals that survived to day five/ number of test animals under control group A at a dose of 25 mg/kg; 6 survived out of 6; type: functional, Mus musculus
[39] = Log cell population relative to cell population at the beginning of treatment compared to control group C at a dose of 100 mg/kg; type: functional, Mus musculus
[40] = Toxicity day survivors expressed as number of animals that survived to day five/ number of test animals under control group C at a dose of 25 mg/kg; 6 survived out of 6; type: functional, Mus musculus

**Q.** What does the source list for CC(C)NC(=O)OCc1c(COC(=O)NC(C)C)c(-c2ccc(Cl)c(Cl)c2)n2c1CCC2?
**A.** TDS [1]: 6; BWD [2]: -1.7; KE (P388 [3]): -0.55; ILS at 50 mg/kg [4]: 96%; KE (P388 [5]): 1.08; TDS [6]: 6; ILS at 25 mg/kg [7]: 66%; KE (P388 [8]): 0.69; KE (P388 [9]): -0.07; BWD [10]: -2.2; BWD [11]: -1.8; BWD [12]: -1.4; KE (P388 [13]): 5.71; TDS [14]: 6; BWD [15]: -0.6; TDS [16]: 6; TDS [17]: 6; ILS at 12.5 mg/kg [18]: 45%; ILS at 25 mg/kg [19]: 75%; KE (P388 [20]): 1.4; TDS [21]: 6; ILS at 6.25 mg/kg [22]: 26%; KE [23]: 0.8; KE (P388 [24]): 4.35; ILS at 6.25 mg/kg [25]: 41%; TDS [26]: 6; ILS at 25 mg/kg [27]: 55%; BWD [28]: 0; KE (P388 [29]): 1.85; TDS [30]: 6; KE (P388 [31]): 2.81; ILS at 100 mg/kg [32]: 48%; ILS at 6.25 mg/kg [33]: 51%; TDS [34]: 6; ILS at 50 mg/kg [35]: 97%; ILS at 100 mg/kg [36]: -14%; BWD [37]: -3.1; TDS [38]: 6; KE [39]: >6.68; TDS [40]: 6
